# Compound activity as filed in PubChem.
# The list is not random: actives were taken first. Their share in the collection is about 2.5%.
# TRPC4 inh: inhibitors of mouse TRPC4 channel; B-score at 10 µM; HEK293 TRPC4beta/mu-opioid, DAMGO-evoked Fluo4 calcium flux; hits give low values; 300,000 compounds, 0.39% hits; AID 2247;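 active = B-score over 3 SD under the library average, no early fluorescence shift, positive overall ratio signal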
#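 Assay system: HEK293 cells with stable TRPC4beta plus mu-opioid receptor expression; Probe or stimulus: DAMGO in two steps, submaximal then maximal; Dosing: single-point compound dosing; Measured by: Fluo4 calcium-dye fluorescence, kinetic read; Read-out basis: B score from integrated Fluo4 fluorescence ratio.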
# TRPC6 act: activates the mouse TRPC6 cation channel. HEK293-TRPC6 membrane potential dye fluorescence; hits give high values. B-score at 10 µM. 310,000 compounds, 0.13% hits. AID 2550;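 active = B-score of the integrated fluorescence ratio above library mean plus 3 SD, and starting fluorescence ratio within library mean plus 5 SD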;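 note: higher score means more depolarization so channel activation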
# Target sequence (Q61143 whole entry, looked up): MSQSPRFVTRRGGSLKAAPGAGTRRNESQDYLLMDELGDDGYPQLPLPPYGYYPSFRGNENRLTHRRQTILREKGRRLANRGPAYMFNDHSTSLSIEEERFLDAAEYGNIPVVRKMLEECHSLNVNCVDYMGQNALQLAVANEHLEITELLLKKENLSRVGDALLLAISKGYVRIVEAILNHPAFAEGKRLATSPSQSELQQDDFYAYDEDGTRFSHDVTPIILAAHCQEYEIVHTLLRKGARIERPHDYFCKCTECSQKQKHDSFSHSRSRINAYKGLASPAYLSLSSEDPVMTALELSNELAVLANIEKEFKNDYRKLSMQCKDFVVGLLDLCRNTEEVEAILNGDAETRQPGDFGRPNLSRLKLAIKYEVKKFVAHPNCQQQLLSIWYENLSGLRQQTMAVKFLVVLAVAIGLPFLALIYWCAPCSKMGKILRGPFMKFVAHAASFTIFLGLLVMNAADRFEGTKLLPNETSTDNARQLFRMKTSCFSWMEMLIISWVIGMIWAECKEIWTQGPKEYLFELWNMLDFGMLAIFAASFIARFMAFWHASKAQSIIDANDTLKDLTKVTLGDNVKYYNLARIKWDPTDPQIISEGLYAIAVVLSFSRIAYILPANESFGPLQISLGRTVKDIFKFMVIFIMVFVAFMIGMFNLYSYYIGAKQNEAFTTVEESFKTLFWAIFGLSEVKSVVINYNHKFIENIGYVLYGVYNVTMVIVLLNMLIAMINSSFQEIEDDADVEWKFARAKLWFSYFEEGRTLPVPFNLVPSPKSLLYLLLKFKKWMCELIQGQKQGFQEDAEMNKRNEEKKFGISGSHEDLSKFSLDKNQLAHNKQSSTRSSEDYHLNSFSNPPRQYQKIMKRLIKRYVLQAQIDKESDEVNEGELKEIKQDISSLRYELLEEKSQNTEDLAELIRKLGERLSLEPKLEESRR
# TRPC4 agonist: opens the mouse TRPC4 cation channel. Q9QUQ5. HEK293 TRPC4beta/mu-opioid, Fluo4 calcium fluorescence; hits give high values. B-score at 10 µM. 310,000 compounds, 0.49% hits;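 active = B-score above 5 SD of library B-scores, and initial fluorescence ratio not above library mean plus 5 SD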;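 note: positive B-score marks a calcium rise read as TRPC4 activation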
#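 System: HEK293 cells stably co-expressing mouse TRPC4beta and mu-opioid receptor; Schedule: Fluo4 dye loading 45 min at room temperature, 110 s recording; Detection: Fluo4 fluorescence, kinetic; Evaluation: B-scored integrated calcium fluorescence ratio; Controls: buffer (low) and maximal DAMGO (high).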
# TRPC4 PAM: allosteric potentiators of mouse TRPC4 channel; Q9QUQ5; HEK293 TRPC4beta/mu-opioid, DAMGO EC20, Fluo-4 Ca2+ flux; hits give high values; AID 2227; 310,000 compounds, 0.42% hits; B-score at 10 µM;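 active = B-score of calcium response area above 5 SD of library B-scores, with initial fluorescence ratio within 5 SD of library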;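 note: B-score of integrated fluorescence ratio over time as area under calcium response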
# Platelet DG rel: modulates dense granule release in human platelets; human platelet-rich plasma, SFLLRN dense granule ATP release, luminescence; inhibition, %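 (compounds screened at 7.5 µM in platelet-rich plasma)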; 300,000 compounds, 0.22% hits;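 active = mean replicate score, as percent of positive control, at or above 50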
# TRPC6 inh: mouse TRPC6 channel inhibition | HEK293-TRPC6, membrane potential dye, ACh-evoked depolarization; hits give low values | 310,000 compounds, 1.1% hits | AID 2553 | B-score at 10 µM | Q61143;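 active = B-score under library mean minus 3 SD, initial fluorescence not abnormally high, positive integrated signal ratio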;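 note: B-score derived from integrated fluorescence ratio over the kinetic read; more negative B-score means stronger inhibition of depolarization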
# TRPC4 spec 2: mouse TRPC4 off-target activity of TRPC6 inhibitors, second screen; shares compounds with TRPC6 inh; HEK293 TRPC4/MOR, membrane potential dye fluorescence; channel activated by saturating DAMGO dose; 920 compounds, 42% hits; inhibition, % at 10 µM;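 active = compounds whose fluorescence signal differed from control wells by over 3 SD, either direction, in both duplicate plates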
# TRPC4 spec: tests whether TRPC6 inhibitors also affect mouse TRPC4 | shares compounds with TRPC6 inh | HEK293 TRPC4/mu-opioid, membrane potential fluorescence | activity change, negative = inhibition, % at 10 µM | 920 compounds, 61% hits | AID 2777;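 active = rise or fall in signal beyond 3 SD of buffer-only wells in both replicate plates, either sign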;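 note: integrated kinetic ratio of fluorescence range over baseline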
# HEK293 MPD ctr 2-1: parental HEK293 nonspecific activity of TRPC6 inhibitors, second screen; AID 2779; shares compounds with TRPC6 inh; signal change vs control, % at 10 µM; 920 compounds, 31% hits; parental HEK293 membrane potential dye fluorescence; maximal acetylcholine challenge after compound addition;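 active = membrane potential signal moving either way by over 3 SD of the maximum-effect control, in both duplicate plates, meaning non-specific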
# HEK293 MPD ctr-1: checks TRPC6 inhibitor effects in parental HEK293 cells; membrane potential signal change, % at 10 µM; parental HEK293 membrane potential dye fluorescence; shares compounds with TRPC6 inh; 920 compounds, 60% hits;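 active = membrane potential signal shifting up or down by more than 3 SD of buffer-only wells, on both duplicate plates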
# HEK293 MPD ctr-2: checks TRPC6 modulator effects in parental HEK293 cells; shares compounds with TRPC6 inh; membrane potential signal change, % at 10 µM; AID 488924; 2,400 compounds, 51% hits; membrane potential dye fluorescence;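 active = membrane potential signal moves up or down beyond 5 SD from buffer-only wells, on both duplicate plates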
# HEK293 MPD ctr 2-2: second counter-screen for TRPC6 modulators: effect in parental HEK293 cells; shares compounds with TRPC6 inh; membrane potential dye fluorescence; after compound, maximal acetylcholine stimulation; inhibition, % at 10 µM; 2,400 compounds, 14% hits; AID 488926;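 active = membrane potential signal drops by more than 5 SD from the mean control signal, in both duplicate plates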;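 note: plate controls were acetylcholine ECmax control wells for no effect and buffer only wells for full effect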
# TRPC4/MOR mod: tests whether TRPC6 modulators also affect mouse TRPC4; shares compounds with TRPC6 inh; HEK293 TRPC4/mu-opioid, membrane potential fluorescence; percent change from control (negative = decrease, positive = increase), % at 10 µM; 2,400 compounds, 69% hits; AID 488927;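 active = membrane potential signal moved up or down beyond 5 SD of buffer control wells, in both duplicate plates, actives on both sides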;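 note: plate controls were assay buffer wells for no effect and DAMGO maximal-effect wells for full effect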
# TRPC4 ctr inh 2: second check of whether TRPC6 modulators also affect mouse TRPC4; HEK293 TRPC4/mu-opioid, membrane potential dye fluorescence; stimulated with maximal-effect DAMGO; AID 488928; shares compounds with TRPC6 inh; 2,400 compounds, 55% hits; inhibition, % at 10 µM;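 active = drop in membrane potential signal beyond 5 SD of the control wells in both duplicate plates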;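 note: TRPC4 counter screen for TRPC6 hits run under conditions tuned for TRPC6 not TRPC4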
# TRPC6 inh conf: confirmation of mouse TRPC6 inhibitors | inhibition, % at 10 µM | HEK293-TRPC6, membrane potential dye, ACh-evoked depolarization | 3,300 compounds, 43% hits | shares compounds with TRPC6 inh;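 active = fluorescence ratio falls more than 5 SD below the full-stimulation control mean, in both duplicate runs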;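 note: integrated fluorescence ratio of peak minus minimum over baseline after agonist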
# TRPC6 act confirm: confirmation of mouse TRPC6 activators | shares compounds with TRPC6 inh | HEK293-TRPC6 membrane potential dye fluorescence, FDSS | activation, % at 10 µM | 2,800 compounds, 11% hits | AID 488961;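 active = ratio signal rise beyond 5 SD above unstimulated control wells' mean, seen in both duplicate runs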;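 note: plate controls were buffer EC0 wells for no effect and acetylcholine ECmax response for full effect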
# Numbers without * were called inactive; i = inactive; / = not tested or not shown.
SMILES,TRPC4 inh,TRPC6 act,TRPC4 agonist,TRPC4 PAM,Platelet DG rel,TRPC6 inh,HEK293 MPD ctr-2,HEK293 MPD ctr 2-2,TRPC4/MOR mod,TRPC4 ctr inh 2,TRPC6 inh conf,TRPC6 act confirm,others
CCN(CC)CCCN(C(=O)c1ccc(OC)cc1)c1nc(-c2ccc(OC)cc2)cs1,i,i,i,i,0.8,-9.11*,/,/,/,/,77.3%*,i,TRPC4 spec 2=23.5%*;TRPC4 spec=-17.6%*;HEK293 MPD ctr 2-1=i;HEK293 MPD ctr-1=i
CCC(C(=O)O)N1C(=O)c2ccccc2C1=O (stereo unspecified),i,i,i,i,0.5,i,/,/,/,/,/,/,
COC(=O)[C@@]1(Cc2ccc(F)cc2)[C@H]2c3cc(C(=O)N4CCCC4)n(CCCNc4ncc(C(F)(F)F)cc4Cl)c3C[C@H]2CN1C(=O)c1ccccc1,i,i,i,i,-1.8,i,/,/,/,/,/,/,
CCCCCCOc1ccc(/C(C)=N/NC2=NCCN2)cc1[N+](=O)[O-],i,i,i,i,3.0,i,/,/,/,/,/,/,
N=c1n(CCN2CCCC2)c2ccccc2n1CC(O)c1ccc(Cl)c(Cl)c1 (stereo unspecified),i,i,i,i,2.9,-5.8*,i,i,i,47.0%*,52.5%*,i,
NC(=O)CSc1nccn1Cc1ccc(Cl)cc1,i,i,i,i,1.9,i,/,/,/,/,/,/,
O=C(c1cc2nc(-c3ccco3)cc(C(F)(F)F)n2n1)N1CCN(Cc2ccccc2)CC1,i,i,i,i,-1.3,-6.65*,/,/,/,/,i,i,TRPC4 spec 2=i;TRPC4 spec=5.7%*;HEK293 MPD ctr 2-1=227.0%*;HEK293 MPD ctr-1=2.3%*
CCN(CC)CCNC(=O)c1ccc(NC(=O)c2cccc(S(=O)(=O)Nc3ccc(C)cc3)c2)cc1,i,i,i,i,7.1,-9.71*,/,/,/,/,56.1%*,i,TRPC4 spec 2=i;TRPC4 spec=i;HEK293 MPD ctr 2-1=41.0%*;HEK293 MPD ctr-1=i
COc1ccc(N2CCN(C(=O)CN3C(=O)NC4(CCCc5ccccc54)C3=O)CC2)cc1 (stereo unspecified),i,i,i,i,11.7,i,/,/,/,/,/,/,
Cn1c(=O)[nH]c(=O)c2c1nc(N1CCCCCC1)n2CCN1CCCCCC1,i,i,i,i,8.0,-6.62*,/,/,/,/,i,i,TRPC4 spec 2=54.0%*;TRPC4 spec=-10.7%*;HEK293 MPD ctr 2-1=i;HEK293 MPD ctr-1=-217.5%*
Cc1cccc(OCC(O)Cn2c(N3CCCCC3)nc3c2c(=O)n(C)c(=O)n3C)c1 (stereo unspecified),i,i,i,i,-4.8,-6.08*,i,i,8.0%*,i,80.0%*,/,
Cc1ccc(Oc2ccc(NC(=O)Cn3ccsc3=N)cc2)cc1,i,i,60*,i,5.1,-8.29*,/,/,/,/,89.0%*,i,TRPC4 spec 2=29.0%*;TRPC4 spec=i;HEK293 MPD ctr 2-1=i;HEK293 MPD ctr-1=i
Cc1ccc(C(=O)N2CCN(c3ccccn3)CC2)cc1Cl,i,i,i,i,-1.1,i,/,/,/,/,/,/,
CC1(C)CC(=O)c2c(O)cc(O)cc2O1,i,i,i,i,-2.8,i,/,/,/,/,/,/,
Cc1cccn2c(=O)c3cc(C(=O)NC4CCCCC4)c(=N)n(Cc4ccc(F)cc4)c3nc12,i,i,i,i,0.6,i,/,/,/,/,/,/,
O=C(Nc1nnc(SCc2ccc(F)cc2)s1)c1ccccn1,i,i,i,i,-0.5,i,/,/,/,/,/,/,
CCOC(=O)c1sc(-c2ccccc2)nc1C,i,i,i,i,4.4,i,/,/,/,/,/,/,
CCOC(=O)CSc1nc(N)c(C#N)c(-c2cccs2)c1C#N,i,i,i,i,-10.3,i,/,/,/,/,/,/,
COCCC(=O)N1CCC(Oc2ccc(C(=O)N3CCCC(CCCO)C3)cc2)CC1 (stereo unspecified),i,i,i,i,4.7,i,/,/,/,/,/,/,
Cc1cccnc1NC(=O)c1c(O)c2ccccc2n(C)c1=O,i,i,i,i,0.1,-6.92*,/,/,/,/,i,i,TRPC4 spec 2=i;TRPC4 spec=-13.0%*;HEK293 MPD ctr 2-1=i;HEK293 MPD ctr-1=-144.5%*
O=C(Nc1ccccc1)C(=O)c1c[nH]c2ccccc12,i,i,i,i,17.7,i,/,/,/,/,/,/,
Oc1ccc(-c2[nH]ncc2-c2ccc(Br)cc2)c(O)c1,i,i,i,i,1.6,-5.27*,-72.0%*,i,-16.5%*,68.0%*,50.0%*,i,
CCN(CC)CCCN(C(=O)c1ccccc1C)c1nc(-c2ccc(OC)cc2)cs1,i,i,i,i,5.6,i,/,/,/,/,/,/,
COc1cc(C(=O)Nc2ccc(N(C)C)cc2)cc(OC)c1OC,i,i,i,i,-2.9,-6.4*,i,i,i,i,i,i,
COc1ccc(-c2cn[nH]c2-c2ccc(OC)cc2O)cc1,i,i,i,i,-2.3,-5.16*,i,i,-14.5%*,48.5%*,i,i,
Cc1cccc(CN2CCN(c3ncccn3)CC2)c1,i,i,i,i,-3.0,i,/,/,/,/,/,/,
CSc1ccc(/C=C/C(=O)c2ccc(O)cc2)cc1,i,i,i,i,0.7,i,/,/,/,/,/,/,
